# Measurements as given in ChEMBL document CHEMBL1156279, “2-Cyano-3,10-dioxooleana-1,9(11)-dien-28-oic acid anhydride. A novel and highly potent anti-inflammatory and cytoprotective agent” (Bioorg Med Chem Lett, 2010).
# Active and inactive are the calls of the source. No cut-off for these calls is given here.
# Tests used:
# Lung = experiment: Drug level in CD1 mouse lung at 2 umol, ip after 6 hrs by HPLC/MS; type: ADME, organism-based; conditions: in vivo
# In short: (§1)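 Female CD-1 mice dosed i.p. with 2 µmol compound in DMSO–cremophor–PBS (1:1:8). Sacrificed 6 hours later; liver, lung, whole blood and plasma collected for compound levels (tissue µmol/kg, blood/plasma µM).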
# [1] = target: T1, Heme oxygenase 1 (Mus musculus) (UniProt P14901); experiment: Induction of HO1 in mouse RAW264.7 cells at 100 nM after 6 hrs by SDS-PAGE; type: cell-based
# T1 sequence (whole entry): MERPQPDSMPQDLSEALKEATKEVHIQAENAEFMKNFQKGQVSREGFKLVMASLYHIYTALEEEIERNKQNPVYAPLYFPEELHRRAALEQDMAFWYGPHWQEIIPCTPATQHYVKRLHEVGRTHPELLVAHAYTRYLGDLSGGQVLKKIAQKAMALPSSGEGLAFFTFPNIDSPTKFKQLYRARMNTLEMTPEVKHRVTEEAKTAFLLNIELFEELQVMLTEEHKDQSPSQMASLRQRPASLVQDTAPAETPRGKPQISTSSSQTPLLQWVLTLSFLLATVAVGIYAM
# In short: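 RAW 264.7 cells exposed to compounds at 100 nM for 6 hours. Total cell lysates resolved by SDS-PAGE, immunoblotted with HO-1 antibody, ECL detection.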
# [2] = Drug uptake in CD1 mouse plasma at 2 umol, ip after 6 hrs by HPLC/MS; type: ADME, organism-based; conditions: read-out: Drug uptake; in short: as §1
# Liver = experiment: Drug level in CD1 mouse liver at 2 umol, ip after 6 hrs by HPLC/MS; type: ADME, organism-based; conditions: in vivo; in short: as §1
# [3] = Drug level in CD1 mouse whole blood at 2 umol, ip after 6 hrs by HPLC/MS; type: ADME, organism-based; conditions: read-out: Drug uptake; in short: as §1
# RAW264.7 = experiment: Antiinflammatory activity against IFN-gamma-stimulated mouse RAW264.7 cells assessed as nitrite accumulation after 24 hrs by Griess reagent method; type: functional, cell-based; conditions: RAW264.7, 24 h
# In short: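 RAW 264.7 cells co-treated with graded compound concentrations and interferon-γ (10 ng/mL) for 24 hours; nitric oxide in supernatants measured by Griess reaction. IC50 averaged over three experiments.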
# [4] = Stability assessed as compound remaining after 24 hrs in presence of in 10% fetal bovine serum; type: ADME; conditions: cattle
# In short: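 Compound incubated in RAW 264.7 cell growth medium (RPMI with 10% fetal bovine serum) at 37 °C. Percentage of material remaining followed over time up to 24 h.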
# Mus musculus = experiment: Induction of HO1 in CD1 mouse liver at 2 umol, ip after 6 hrs by SDS-PAGE; type: functional, organism-based
# In short: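 CD-1 mice, 4 per group, given a single 2 µmol i.p. injection. Livers harvested after 6 h and homogenized. Lysates separated by SDS-PAGE, probed with HO-1 antibodies and developed by ECL.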
SMILES,Drug uptake (Lung),Activity [1],concentration at 6 h [2],Drug uptake (Liver),concentration at 6 h [3],IC50 (RAW264.7),Activity [4],Activity (Mus musculus)
CC1(C)CC[C@]2(C(=O)O)CC[C@]3(C)[C@H](C(=O)C=C4[C@@]5(C)C=C(C#N)C(=O)C(C)(C)[C@@H]5CC[C@]43C)[C@@H]2C1 [BARDOXOLONE],0.018 µmol/kg,Active,2 µM,0.041 µmol/kg,19 µM,28.3 nM,–,–
CC1(C)CC[C@]2(C(=O)OC(=O)[C@]34CCC(C)(C)C[C@H]3[C@H]3C(=O)C=C5[C@@]6(C)C=C(C#N)C(=O)C(C)(C)[C@@H]6CC[C@@]5(C)[C@]3(C)CC4)CC[C@]3(C)[C@H](C(=O)C=C4[C@@]5(C)C=C(C#N)C(=O)C(C)(C)[C@@H]5CC[C@]43C)[C@@H]2C1,0.031 µmol/kg,Active,43 µM,0.045 µmol/kg,52 µM,14.7 nM,Active,Active
C=C(C)[C@@H]1CC[C@]2(C(=O)O)CC[C@]3(C)[C@H](CC[C@@H]4[C@@]5(C)C=C(C#N)C(=O)C(C)(C)[C@@H]5CC[C@]43C)[C@@H]12,–,Active,–,–,–,–,–,–
C=C(C)[C@@H]1CC[C@]2(C(=O)OC(=O)[C@]34CC[C@@H](C(=C)C)[C@@H]3[C@H]3CC[C@@H]5[C@@]6(C)C=C(C#N)C(=O)C(C)(C)[C@@H]6CC[C@@]5(C)[C@]3(C)CC4)CC[C@]3(C)[C@H](CC[C@@H]4[C@@]5(C)C=C(C#N)C(=O)C(C)(C)[C@@H]5CC[C@]43C)[C@@H]12 [LUPANE ANHYDRIDE],–,inactive,–,–,–,> 10000 nM,–,–
